According to ChEMBL document CHEMBL1268838, “The synthesis and biologic evaluation of anti-platelet and cytotoxic β-nitrostyrenes” (Bioorg Med Chem, 2010):

Columns and labels:
[1] = system: Integrin alpha-IIb/beta-3 (Homo sapiens); assay: Inhibition of glycoprotein 2b/3a activation in human platelets assessed as inhibition of thrombin-induced PAC-1 binding preincubated for 3 mins before thrombin challenge after 15 mins by flow cytometry; settings: 0.25 h
MDA-MB-231 [2] = assay: Cytotoxicity against human MDA-MB-231 cells at 20 uM after 72 hrs by MTT assay; assay type: functional; settings: MDA-MB-231, 72 h
[3] = Antiaggregatory activity in human platelets assessed as inhibition of TPA-induced platelet aggregation preincubated for 3 mins before TPA challenge by turbidimetry analysis; assay type: functional, cell-based
Summary of the method: (§1)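 Washed platelets from ACD-anticoagulated blood of drug-free healthy volunteers, resuspended at 3 × 10⁸/ml in Tyrode's solution with Ca²⁺ 2 mM, glucose 11.1 mM and BSA 3.5 mg/ml. Platelets were stirred at 1200 rpm and 37 °C for 3 min with DMSO (0.5%, vehicle) or compound, then the inducer was added. Aggregation was read by light-transmission aggregometry. IC50 is the mean of two independent experiments (TPA lines n = 3).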

HBL-100 [4] = assay: Cytotoxicity against human HBL100 cells at 20 uM after 72 hrs by MTT assay; assay type: functional; settings: HBL-100, 72 h
[5] = Antiaggregatory activity in human platelets assessed as inhibition of collagen-induced platelet aggregation preincubated for 3 mins before collagen challenge by turbidimetry analysis; assay type: functional, cell-based
Summary of the method: as §1

[6] = Antiaggregatory activity in human platelets assessed as inhibition of A23187-induced platelet aggregation preincubated for 3 mins before A23187 challenge by turbidimetry analysis; assay type: functional, cell-based
Summary of the method: as §1

[7] = Antiaggregatory activity in human platelets assessed as inhibition of thrombin-induced platelet aggregation preincubated for 3 mins before thrombin challenge by turbidimetry analysis; assay type: functional, cell-based
Summary of the method: as §1

HBL-100 [8] = assay: Cytotoxicity against human HBL100 cells after 72 hrs by MTT assay; assay type: functional, cell-based; settings: HBL-100, 72 h
Summary of the method: (§2)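 MDA-MB-231 breast cancer or HBL-100 non-malignant breast epithelial cells: freshly trypsinized cells seeded at 8000 per well, with compound added from DMSO-diluted stock. After 72 h, attached cells were given MTT (0.5 mg/mL, 1 h) and solubilized in DMSO.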

MDA-MB-231 [9] = assay: Cytotoxicity against human MDA-MB-231 cells after 72 hrs by MTT assay; assay type: functional, cell-based; settings: MDA-MB-231, 72 h
Summary of the method: as §2

Row | SMILES | Activity [1] | inhibition at 20 µM (MDA-MB-231 [2]) [%] | IC50 [3] [nM] | inhibition at 20 µM (HBL-100 [4]) [%] | IC50 [5] [nM] | IC50 [6] [nM] | IC50 [7] [nM] | IC50 (HBL-100 [8]) [nM] | IC50 (MDA-MB-231 [9]) [nM]
1 | COc1cc(/C=C/[N+](=O)[O-])ccc1OC(=O)c1ccc(C(C)(C)C)cc1 | Dose-dependent effect | 2.5 | 3500 | -2.1 | 600 | 1100 | 600 | > 20000 | > 20000
2 | COc1cc(/C=C/[N+](=O)[O-])ccc1OC(=O)c1cccc(Cl)c1Cl | Dose-dependent effect | -4.9 | 5300 | 11.5 | 600 | 3300 | 700 | > 20000 | > 20000
